Measured values: ChEMBL document CHEMBL2331521, “Biologically active withanolides from Withania coagulans” (J Nat Prod, 2013)

Columns and labels:
RAW264.7 [1] = assay: Cancer chemopreventive activity in mouse RAW264.7 cells assessed as inhibition of LPS-induced nitric oxide production at 20 ug/mL treated 30 mins before LPS challenge measured after 20 hrs by Griess reagent assay
[2] = Inhibition of TNFalpha-induced NFkappaB (unknown origin) activation expressed in HEK293 cells after 6 hrs by luciferase reporter gene assay; type: cell-based; conditions: Homo sapiens, HEK293, 6 h
In short: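 HEK293 cells stably transfected with luciferase reporter under multiple NF-κB response elements, seeded 2 × 10^4/well, grown 48 h in DMEM/10% FBS/2 mM glutamine. Medium replaced; cells given test substances plus human recombinant TNF-α 2 ng/mL (0.14 nM) for 6 h, lysed, frozen −80 °C overnight, luciferase luminescence read. Percent inhibition; IC50 from dilution series (top 20 μM), each tested three times, curve-fitted.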

RAW264.7 [3] = assay: Cancer chemopreventive activity in mouse RAW264.7 cells assessed as inhibition of LPS-induced nitric oxide production treated 30 mins before LPS challenge measured after 20 hrs by Griess reagent assay
[4] = Cytotoxicity against human HEK293 cells assessed as cell survival at 20 uM by SRB assay; type: cell-based; conditions: read-out: Survival
In short: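 293/NFκB-luc cells seeded 2 × 10^4/well and grown 48 h. Run in parallel with the reporter assay: fresh medium, samples plus TNF-α 2 ng/mL for 6 h. Fixed with 20% TCA at 4 °C for 30 min, stained with 0.4% SRB in 1% acetic acid for 30 min at room temperature. Dye solubilised in 10 mM Tris base (pH 10), OD read at 515 nm, percent survival calculated.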

HEK293 [5] = assay: Inhibition of TNFalpha-induced NFkappaB (unknown origin) activation expressed in HEK293 cells at 20 uM after 6 hrs by luciferase reporter gene assay; type: cell-based; conditions: Homo sapiens
In short: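 HEK293 cells stably carrying an NF-κB response element–luciferase construct (hygromycin-selected). Seeded 2 × 10^4/well in DMEM with 10% FBS, antibiotics and 2 mM L-glutamine, grown 48 h. Fresh medium, then samples with recombinant human TNF-α 2 ng/mL (0.14 nM) for 6 h. Cells lysed, frozen overnight at −80 °C, luciferase luminescence read, percent inhibition calculated. TPCK positive control.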

[6] = Cytotoxicity against mouse RAW264.7 cells assessed as cell survival at 20 ug/mL by SRB assay; type: cell-based; conditions: read-out: Survival
In short: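 RAW 264.7 cells run under the NO assay conditions (30 min sample pretreatment, then 1 μg/mL LPS for 20 h). Cells fixed with 10% TCA and stained with 0.4% SRB in 1% acetic acid. Bound dye dissolved in 10 mM Tris and OD read at 515 nm.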

HEK293 [7] = assay: Cytotoxicity against human HEK293 cells assessed as cell survival by SRB assay; type: cell-based
In short: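 293/NFκB-luc cells (HEK293 stably carrying NF-κB-response-element luciferase reporter) seeded 2 × 10^4/well, grown 48 h in DMEM/10% FBS; treated with samples plus TNF-α 2 ng/mL (0.14 nM) for 6 h. Then TCA-fixed (20%, 4 °C, 30 min), stained 0.4% SRB in 1% acetic acid, dye solubilized in 10 mM Tris base pH 10; OD 515 nm; percent survival at 20 μM.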

Compound `CC1=C(CO)C(=O)O[C@@H]([C@](C)(O)[C@@]2(O)CC[C@H]3[C@@H]4CC=C5CC=CC(=O)[C@]5(C)[C@H]4CC[C@@]32C)C1` [WITHACOAGULIN G] has an inhibition at 20 µg/mL (RAW264.7 [1]) of 100%, an IC50 [2] of 11.8 µM and an IC50 (RAW264.7 [3]) of 1.9 µM. For the same compound, the viability at 20 µM [4] was 93.2%, the inhibition (HEK293 [5]) was 90.1% and the viability at 20 ug/mL [6] was 96.7%.
Work on `CC1=C(CO)C(=O)O[C@@H]([C@](C)(O)[C@@]2(O)CC=C3[C@@H]4CC=C5CC=CC(=O)[C@]5(C)[C@H]4CC[C@@]32C)C1` [WITHACOAGULIN H] yielded an inhibition at 20 µg/mL (RAW264.7 [1]) of 100%, an IC50 [2] of 5 µM and an IC50 (RAW264.7 [3]) of 3.1 µM. The viability at 20 µM [4] was 90.3%, the inhibition (HEK293 [5]) was 98.3% and the viability at 20 ug/mL [6] was 70.4%.
With `CC1=C(CO)C(=O)O[C@@H]([C@](C)(O)[C@H]2CC[C@@]3(O)[C@@H]4CC=C5CC=CC(=O)[C@]5(C)[C@H]4CC[C@]23C)C1` the inhibition at 20 µg/mL (RAW264.7 [1]) was 31.4%, the IC50 [2] was 7 µM and the viability at 20 µM [4] was 100%. For the same compound, the inhibition (HEK293 [5]) was 92.8% and the viability at 20 ug/mL [6] was 100%.
`Cc1ccc(S(=O)(=O)/C=C/C#N)cc1` showed an IC50 [2] of 5 µM.
For `CC1=C(C)C(=O)O[C@@H]([C@](C)(O)[C@@]2(O)CC[C@]3(O)[C@@H]4CC=C5C=CCC(=O)[C@]5(C)[C@H]4CC[C@]23C)C1` [WITHACOAGULIN I], the inhibition at 20 µg/mL (RAW264.7 [1]) was 69.8%, the IC50 [2] was 8.8 µM and the IC50 (RAW264.7 [3]) was 29 µM. It also gave a viability at 20 µM [4] of 89.4%, an inhibition (HEK293 [5]) of 89.9% and a viability at 20 ug/mL [6] of 100%.
`Cc1ccc(S(=O)(=O)N[C@@H](Cc2ccccc2)C(=O)CCl)cc1` [TPCK] gave an IC50 [2] of 10.8 µM and an IC50 (HEK293 [7]) of 3.8 µM.
In the case of `CC1=C(C)C(=O)O[C@@H]([C@](C)(O)[C@]2(O)CC[C@@]3(O)[C@@H]4CC=C5CC=CC(=O)[C@]5(C)[C@H]4CC[C@]23C)C1` [WITHANOLIDE F], the inhibition at 20 µg/mL (RAW264.7 [1]) is reported as 84.6%, the IC50 [2] is reported as 5.7 µM and the IC50 (RAW264.7 [3]) is reported as 10.9 µM. It also gave a viability at 20 µM [4] of 100%, an inhibition (HEK293 [5]) of 90.8% and a viability at 20 ug/mL [6] of 100%.
`CC1=C(C)C(=O)O[C@@H]([C@](C)(O)[C@H]2CC[C@@]3(O)[C@@H]4CC=C5CC=CC(=O)[C@]5(C)[C@H]4CC[C@]23C)C1` gave an inhibition at 20 µg/mL (RAW264.7 [1]) of 88.5%, an IC50 [2] of 12.3 µM and an IC50 (RAW264.7 [3]) of 37.5 µM. The viability at 20 µM [4] was 71.9%, the inhibition (HEK293 [5]) was 86.9% and the viability at 20 ug/mL [6] was 100%.
`CC1=C(CO)C(=O)O[C@@H]([C@](C)(O)[C@]2(O)CC[C@@]3(O)[C@@H]4CC=C5CC=CC(=O)[C@]5(C)[C@H]4CC[C@]23C)C1` gave an inhibition at 20 µg/mL (RAW264.7 [1]) of 95.1%, an IC50 [2] of 1.6 µM and an IC50 (RAW264.7 [3]) of 6.9 µM. It also gave a viability at 20 µM [4] of 88.6%, an inhibition (HEK293 [5]) of 90.1% and a viability at 20 ug/mL [6] of 100%.
`CC1=C(CO)C(=O)O[C@@H]([C@](C)(O)[C@H]2CC=C3[C@@H]4CC=C5CC=CC(=O)[C@]5(C)[C@H]4CC[C@@]32C)C1` gave an inhibition at 20 µg/mL (RAW264.7 [1]) of 76.3%, an IC50 [2] of 12.4 µM and an IC50 (RAW264.7 [3]) of 38.2 µM. The viability at 20 µM [4] was 48.3%, the inhibition (HEK293 [5]) was 88.6% and the viability at 20 ug/mL [6] was 100%.
`CC1=C(C)C(=O)O[C@@H]([C@](C)(O)C2=CC[C@@]3(O)[C@@H]4CC=C5CC=CC(=O)[C@]5(C)[C@H]4CC[C@]23C)C1` gave an inhibition at 20 µg/mL (RAW264.7 [1]) of 69.1%, an IC50 [2] of 5.7 µM and an IC50 (RAW264.7 [3]) of 10.4 µM. The viability at 20 µM [4] was 100%, the inhibition (HEK293 [5]) was 90.2% and the viability at 20 ug/mL [6] was 100%.
